Most compounds without a hit are left out; they make up all but 3.7% or so of the library.
KCNQ1 block: inhibitors of human KCNQ1 potassium channel; P51787; CHO-K1 KCNQ1, FluxOR thallium flux fluorescence; stronger effect = higher value; B-score at 10 µM; actives 1.3% (n = 310,000);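 active = compounds whose thallium flux B-score, printed positive for inhibition, exceeds three library SD while starting fluorescence stays within three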;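 also: channel opened by potassium depolarization with thallium stimulus after 20 min compound exposure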
Kir21 inh: blocks the mouse Kir2.1 inward-rectifier potassium channel. P35561. HEK293-Kir2.1, FluxOR thallium flux fluorescence; stronger effect = lower value. B-score at 10 µM. actives 0.85% (n = 310,000). AID 1672;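 active = fluorescence ratio B-score at or below minus 3 SD of library scores, with starting-brightness B-score within 2 SD, cut at about -4.2 in these data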;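 also: channel flux triggered by added potassium and thallium sulfate stimulus; B-score of peak minus minimum fluorescence over baseline after thallium stimulus; more negative B-score means stronger Kir2.1 block with less thallium influx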
Target sequence (P35561 whole entry, looked up): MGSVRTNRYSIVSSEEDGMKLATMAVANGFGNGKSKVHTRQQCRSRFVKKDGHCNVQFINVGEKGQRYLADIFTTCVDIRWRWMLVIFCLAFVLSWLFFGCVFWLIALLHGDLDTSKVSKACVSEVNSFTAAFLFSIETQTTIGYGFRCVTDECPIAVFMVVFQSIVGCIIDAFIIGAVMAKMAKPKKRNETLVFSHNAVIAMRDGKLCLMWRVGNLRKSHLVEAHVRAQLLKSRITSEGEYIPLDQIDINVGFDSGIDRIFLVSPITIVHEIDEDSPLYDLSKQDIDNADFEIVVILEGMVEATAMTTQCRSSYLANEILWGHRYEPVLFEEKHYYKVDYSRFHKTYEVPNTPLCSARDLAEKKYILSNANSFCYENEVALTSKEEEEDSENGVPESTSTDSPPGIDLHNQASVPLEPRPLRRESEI
KCNQ1 pot: potentiators or activators of human KCNQ1 potassium channel; actives 0.35% (n = 310,000); B-score at 10 µM; CHO-K1 KCNQ1, thallium flux FluxOR fluorescence; stronger effect = higher value;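 active = fluorescence ratio B-score, a plate-corrected score, at least three library SD, with initial intensity B-score within 5 SD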
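Material: CHO-K1 cells stably expressing KCNQ1. Medium: assay buffer for compound exposure, DMSO matched across wells. Reagent: K+/Tl+ depolarizing stimulus. Compound dosing: single-concentration screen. Times: 37 °C overnight plating, 90-min dark dye load, 20-min compound pretreatment. Technique: FluxOR Tl+ flux fluorescence.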
KCNK9 block: blocks the human KCNK9 two-pore domain potassium channel; B-score at 10 µM; actives 1.2% (n = 310,000); HEK293 KCNK9, FluxOR thallium flux fluorescence; stronger effect = lower value; Q9NPC2;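 active = ratio B-score over 3 SD below the library mean, with starting fluorescence within 5 SD of its mean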;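 also: negative B-score means less thallium flux so channel inhibition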
KCNK3 block: human KCNK3 channel inhibition, primary screen. CHO-KCNK3 thallium flux, FluxOR fluorescence; stronger effect = lower value. B-score at 10 µM. O14649. actives 0.84% (n = 340,000);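 active = B-score under library mean minus 4 SD, starting fluorescence ratio at most library mean plus 5 SD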;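 also: more negative B-score means stronger inhibition of thallium flux through KCNK3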
hERG protect: hERG (human) protection from proarrhythmic block | Q12809 | actives 0.51% (n = 310,000) | AID 1511 | activation (rescue from dofetilide block), less the hit threshold, % at 10 µM | CHO-hERG, FluxOR thallium flux, dofetilide IC70 present;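 active = activation above the mean of controls blocked by dofetilide plus 5 SD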;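 also: thallium influx through hERG after potassium depolarization seen as dye fluorescence rise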
KCNK9 block conf: human KCNK9 inhibitor confirmation; actives 43% (n = 4,900); AID 492992; HEK293 KCNK9 cells, FluxOR thallium flux fluorescence; inhibition, % at 10 µM; shares compounds with KCNK9 block;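 active = thallium signal inhibited by more than 5 SD of the compound-free buffer control wells, on both duplicate plates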
Kir21 sel: mouse Kir2.1 off-target activity of KCNK9 modulators; shares compounds with KCNK9 block; Kir2.1 cells, FluxOR thallium flux fluorescence; inhibition, % at 10 µM; actives 4% (n = 4,900);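 active = thallium signal drop more than 5 SD beyond the mean of the no-compound control wells, seen in both duplicate plates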;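 also: signal is fluorescence rise after thallium addition divided by baseline fluorescence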
HEK293 Tl ctr: non-induced cell nonspecific activity of KCNK9 modulators | shares compounds with KCNK9 block | non-induced KCNK9-HEK293, FluxOR thallium flux | inhibition, % at 10 µM | actives 40% (n = 4,900);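 active = thallium signal drop beyond 5 SD of the untreated control mean, on both duplicate plates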
Each line names hits and unclear results; the compound was inactive in the other large screens (follow-up assays come after a bar, where shown); ! = not active in a repeat.

CCCC(c1nnnn1Cc1ccc(OC)cc1)N1CCN(c2ccccc2)CC1 (stereo unspecified)	none
C(=N/Nc1nc(-c2ccccc2)cc(-c2ccccc2)n1)/c1cccnc1	none | KCNK9 block conf inactive | Kir21 sel inactive | HEK293 Tl ctr inactive
Cc1ccc(CN2CCSc3ccc(C(=O)NCC4CCCO4)cc32)cc1 (stereo unspecified)	none
COC(=O)c1cc2c(ccn2-c2ccc(F)cc2)n1Cc1ccc(C#N)cc1	KCNK9 block -9.5 | KCNK9 block conf 38% | Kir21 sel inactive | HEK293 Tl ctr 32%
Cc1ccc(C(=O)CCCn2nnc(-c3cccnc3)n2)cc1C	none | KCNK9 block conf inactive | Kir21 sel inactive | HEK293 Tl ctr inactive
Cc1ccc(-c2csc3nc(SCC(=O)N(C)C)n(Cc4ccccc4)c(=O)c23)cc1	KCNK9 block -9.5 | KCNK9 block conf 50% | Kir21 sel inactive | HEK293 Tl ctr 28%
COCCn1c(=N)c(C(=O)NCc2ccco2)cc2c(=O)n3cc(C)ccc3nc21	none
CCC1SC2=NC(C)=C(C(=O)OCC(C)C)C(/C=C/c3ccccc3OC)N2C1=O (stereo unspecified)	none | KCNK9 block conf 32% | Kir21 sel inactive | HEK293 Tl ctr 47%
O=C(COC(=O)c1ccc(O)cc1)NC(c1ccccc1)c1ccccc1	none (no result: KCNQ1 block, Kir21 inh, KCNQ1 pot, KCNK9 block, hERG protect)
CCC(CC)C(=O)Oc1c(Sc2ccccc2[N+](=O)[O-])c(C)nn1C(C)(C)C	KCNK9 block -11.7 | KCNK9 block conf 52.5% | Kir21 sel inactive | HEK293 Tl ctr 33.0%
CCC1SC2=NC(C)=C(C(=O)OCCOC)C(/C=C/c3ccccc3OC)N2C1=O (stereo unspecified)	none | KCNK9 block conf inactive | Kir21 sel inactive | HEK293 Tl ctr 34%
O=c1c2ccccc2c(-c2ccccc2)nn1-c1cc(Cl)ccc1[N+](=O)[O-]	none (no result: KCNQ1 block, Kir21 inh, KCNQ1 pot, KCNK9 block, hERG protect)
O=C(/C=C1\NC2(CCCC2)Cc2ccccc21)C(=O)N/N=C/c1ccc(O)c(O)c1	KCNK9 block -10 | KCNK9 block conf 48% | Kir21 sel inactive | HEK293 Tl ctr 30%
COC(=O)C1CN(C(=O)COc2cc(C)c(Cl)c(C)c2)c2ccccc2O1 (stereo unspecified)	KCNK9 block -9.93 | KCNK9 block conf inactive | Kir21 sel inactive | HEK293 Tl ctr 34.0%
O=C(OCc1ccccc1Cl)c1ccccc1C(=O)c1ccccc1	KCNK9 block -8.73 | KCNK9 block conf inactive | Kir21 sel 41.0% | HEK293 Tl ctr 37.5%
COc1cc2c(cc1OC)CN(c1ccc(-c3ccccc3OC)nn1)CC2	none
O=C(/C=C/c1ccccc1Cl)N(c1ccccn1)C1CCCCC1	KCNK9 block -12.2 | KCNK9 block conf 58.0% | Kir21 sel inactive | HEK293 Tl ctr 32.0%
COc1ccc(OCC(=O)NC(=S)Nc2ccc3c4c(cccc24)CC3)cc1	none | KCNK9 block conf inactive | Kir21 sel inactive | HEK293 Tl ctr inactive
CCn1nc(C)c(Br)c1Nc1ccc(Br)cc1	none
S=c1[nH]nc(Cc2ccccc2)n1-c1cccc2ccccc12	none | KCNK9 block conf inactive | Kir21 sel inactive | HEK293 Tl ctr inactive
Cc1ccc(C2CC(c3ccccc3)=NN2c2ccccc2)o1 (stereo unspecified)	KCNQ1 block 8, KCNK9 block -9.09 | KCNK9 block conf 41.0% | Kir21 sel inactive | HEK293 Tl ctr 29.5%
CC12CC3(C)CC(C)(C1)CC(C(=O)NC(=S)NC(C)(C)C)(C2)C3	none | KCNK9 block conf inactive | Kir21 sel inactive | HEK293 Tl ctr inactive
CN1CCN(S(=O)(=O)c2cc([N+](=O)[O-])ccc2Cl)CC1	none
COc1ccc(C2Nc3cc(OC)ccc3-n3cccc32)cc1 (stereo unspecified)	none | KCNK9 block conf inactive | Kir21 sel inactive | HEK293 Tl ctr inactive
Cc1[nH]n(-c2ccc(Br)cc2)c(=O)c1/C=N/NC(=O)c1ccccc1	none | KCNK9 block conf inactive | Kir21 sel inactive | HEK293 Tl ctr inactive
CCOC(=O)c1oc2ccccc2c1COC(=O)CNC(=O)c1ccccc1OC	none
O=C(CN1CCc2cc3c(cc2C1)OCCCO3)Nc1cccc(Br)c1	none | KCNK9 block conf inactive | Kir21 sel inactive | HEK293 Tl ctr inactive
COc1ccc(C2CC(=O)C=C(NC3CCCC3)C2)cc1 (stereo unspecified)	none
Cc1cc(-c2ccc(C(C)C)c(S(=O)(=O)N3CC(=O)Nc4ccccc43)c2)on1	none
COC(=O)C1=C(N)Oc2cc(C)n(CC3CCCO3)c(=O)c2C1c1ccc(Cl)c(Cl)c1 (stereo unspecified)	KCNK9 block -9.1 | KCNK9 block conf 35% | Kir21 sel inactive | HEK293 Tl ctr 52%
Clc1ccc(-c2csc3ncnc(N4CCc5ccccc5C4)c23)cc1	KCNK9 block -10.5 | KCNK9 block conf 45.0% | Kir21 sel inactive | HEK293 Tl ctr 40.5%
COCCNCCCOc1ccc(C(C)(C)c2ccccc2)cc1	none
O=C(NCc1ccccc1)C1=C[C@H](c2ccc(Br)cc2)C[C@H](OCCCCO)O1	none | KCNK9 block conf inactive | Kir21 sel inactive | HEK293 Tl ctr inactive
Cc1ccc(C(=O)OCC(=O)N2CCC(C)CC2)cc1S(=O)(=O)N1CCCCC1	none | KCNK9 block conf inactive | Kir21 sel inactive | HEK293 Tl ctr inactive
O=C(NCCNc1ccc([N+](=O)[O-])cc1C(F)(F)F)c1ccccc1	none | KCNK9 block conf inactive | Kir21 sel inactive | HEK293 Tl ctr inactive
CCOC(=O)C1=C(C)N(C)C(=O)NC1c1c(OC)ccc2ccccc12 (stereo unspecified)	none
O=C(Nc1ccc(Cl)cn1)c1cccc2c(Br)cccc12	KCNK9 block -16.6 | KCNK9 block conf 71.0% | Kir21 sel inactive | HEK293 Tl ctr 42.0%
O=C(NNc1c2ccccc2nc2ccccc12)c1cccc(O)c1	none
Cc1sc2nc(-c3cccnc3)nc(Cl)c2c1-c1ccccc1	none | KCNK9 block conf inactive | Kir21 sel inactive | HEK293 Tl ctr inactive
CCCCCCCCCCOC(=O)Cn1c(COc2ccc(OC)cc2)[n+](C)c2ccccc21	KCNQ1 block 10, Kir21 inh -8.59, KCNK9 block -16.5 | KCNK9 block conf 70.0% | Kir21 sel 75.0% | HEK293 Tl ctr 33.0%!
COc1ccc(-n2nc(C(=O)c3cccs3)cc(-c3nc4ccccc4[nH]3)c2=N)cc1	none
O=C(N/N=C/c1ccccc1C(=O)O)c1cccc(S(=O)(=O)N2CCCCC2)c1	none (no result: KCNQ1 block, Kir21 inh, KCNQ1 pot, KCNK9 block, hERG protect)
CCOC(=O)N1CCC(N2Cc3cccc(C(=O)Nc4ccc(OCC)cc4)c3C2=O)CC1	none
N#Cc1ccccc1-c1ccccc1C(=O)N1CCCCC1	KCNK9 block -19.2 | KCNK9 block conf inactive | Kir21 sel inactive | HEK293 Tl ctr inactive
